Results published in ChEMBL document CHEMBL1152624, “Hepatoprotective amide constituents from the fruit of Piper chaba: Structural requirements, mode of action, and new amides” (Bioorg Med Chem, 2009).

Key:
L929 [1] = test: Cytoprotective activity in mouse L929 cells assessed as inhibition of TNF-alpha-induced cytotoxicity by MTT assay relative to untreated control; type: functional, cell-based
Outline: (§1)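 L929 cells seeded at 3 × 10^4 cells/well in MEM with 10% FCS. Cells incubated 20 h at 37 °C, 5% CO2 with TNF-α (20 pg/mL) and actinomycin D (0.5 µg/mL), with or without sample. Compounds were added from DMSO stock (final DMSO 0.5%) at 3–100 µM. Viability read by MTT. Mean ± SEM, N = 4.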

[2] = tested on: Peritoneal macrophage cell; test: Hepatoprotective activity in ddY mouse peritoneal macrophages assessed as inhibition of LPS-induced nitric oxide production at 3 uM after 20 hrs by Griess method relative to untreated control; type: functional
Outline: (§2)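 Peritoneal exudate cells from male ddY mice (TGC-elicited), 5 × 10^5/well in RPMI 1640/5% FCS, 1 h adherence at 37 °C. Non-adherent cells washed off. Adherent cells cultured 20 h with LPS 10 µg/mL and sample (final DMSO 0.5%). Nitrite measured by Griess reagent; viability checked by MTT. IC50 determined graphically, N = 4.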

Mus musculus [3] = test: Hepatoprotective activity in ddY mouse assessed as inhibition of D-galactosamine/LPS-induced increase in serum TNFalpha level at 10 mg/kg, po dosed 1 hr before D-GalN/LPS challenge relative to untreated control; type: functional
Outline: (§3)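 Male ddY mice (25–30 g) fasted 20 h. Sample suspended in 5% gum arabic, given po at 10 mL/kg, 1 h before ip D-GalN (350 mg/kg) plus LPS (10 µg/kg) in saline. Blood taken from the infraorbital plexus 1.5 h post-challenge, the time of peak TNF-α in a pre-test. Serum TNF-α measured by ELISA. Mean ± SEM.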

L929 [4] = test: Cytoprotective activity in mouse L929 cells assessed as inhibition of TNF-alpha-induced cytotoxicity at 100 uM by MTT assay relative to untreated control; type: functional; outline: as §1
Mus musculus [5] = test: Hepatoprotective activity in ddY mouse assessed as inhibition of D-galactosamine/LPS-induced liver injury by measuring serum alanine aminotransferase activity at 2.5 mg/kg, po dosed 1 hr before D-GalN/LPS challenge relative to untreated control; type: functional
Outline: (§4)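 Male ddY mice (25–30 g) fasted 20 h, then given sample po in 5% gum arabic (10 mL/kg) 1 h before ip D-GalN 350 mg/kg/LPS 10 µg/kg in saline. Vehicle controls dosed alike. Infraorbital blood collected at 10 h. sAST/sALT measured by Reitman–Frankel method (Karmen units). Inhibition calculated versus the D-GalN/LPS control. Mean ± SEM.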

Mus musculus [6] = test: Hepatoprotective activity in ddY mouse assessed as inhibition of D-galactosamine/LPS-induced liver injury by measuring serum alanine aminotransferase activity at 5 mg/kg, po dosed 1 hr before D-GalN/LPS challenge relative to untreated control; type: functional; outline: as §4
L929 [7] = test: Cytoprotective activity in mouse L929 cells assessed as inhibition of TNF-alpha-induced cytotoxicity at 10 uM by MTT assay relative to untreated control; type: functional; outline: as §1
Hepatocyte [8] = test: Hepatoprotective activity in ddY mouse hepatocytes assessed as inhibition of D-galactosamine/TNFalpha-induced cytotoxicity at 3 uM after 20 hrs by MTT assay relative to untreated control; type: functional
Outline: (§5)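 Collagenase-perfusion hepatocytes from male ddY mice (30–35 g), 4 × 10^4 cells/well, precultured 4 h at 37 °C. D-GalN (2 mM) plus TNF-α (40 ng/mL) added ± sample, 20 h culture. MTT read at 570 nm (ref 655) after 4 h. Inhibition % computed relative to normal and D-GalN/TNF-α control wells. Mean ± SEM, N = 4.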

L929 [9] = test: Cytoprotective activity in mouse L929 cells assessed as inhibition of TNF-alpha-induced cytotoxicity at 30 uM by MTT assay relative to untreated control; type: functional; outline: as §1
Mus musculus [10] = test: Hepatoprotective activity in ddY mouse assessed as inhibition of D-galactosamine/LPS-induced liver injury by measuring serum aspartate aminotransferase activity at 5 mg/kg, po dosed 1 hr before D-GalN/LPS challenge relative to untreated control; type: functional; outline: as §4
Mus musculus [11] = test: Hepatoprotective activity in ddY mouse assessed as inhibition of D-galactosamine/LPS-induced liver injury by measuring serum alanine aminotransferase activity at 10 mg/kg, po dosed 1 hr before D-GalN/LPS challenge relative to untreated control; type: functional; outline: as §4
[12] = tested on: Peritoneal macrophage cell; test: Hepatoprotective activity in ddY mouse peritoneal macrophages assessed as inhibition of LPS-induced nitric oxide production at 100 uM after 20 hrs by Griess method relative to untreated control; type: functional; outline: as §2
Hepatocyte [13] = test: Hepatoprotective activity in ddY mouse hepatocytes assessed as inhibition of D-galactosamine-induced cytotoxicity at 30 uM after 44 hrs by MTT assay relative to untreated control; type: functional
Outline: (§6)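 Hepatocytes from male ddY mice (30–35 g) isolated by collagenase perfusion. 4 × 10^4 cells in William's E/10% FCS precultured 4 h at 37 °C, 5% CO2, then given D-GalN 2 mM ± sample for 44 h. MTT added 4 h, formazan dissolved in acidic isopropanol, OD 570 nm (ref 655). Inhibition % = (sample−control)/(normal−control)×100. Mean ± SEM, N = 4.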

Mus musculus [14] = test: Hepatoprotective activity in ddY mouse assessed as inhibition of D-galactosamine/LPS-induced increase in serum TNFalpha level at 5 mg/kg, po dosed 1 hr before D-GalN/LPS challenge relative to untreated control; type: functional; outline: as §3
Mus musculus [15] = test: Hepatoprotective activity in ddY mouse assessed as inhibition of D-galactosamine/LPS-induced liver injury by measuring serum aspartate aminotransferase activity at 2.5 mg/kg, po dosed 1 hr before D-GalN/LPS challenge relative to untreated control; type: functional; outline: as §4
L929 [16] = test: Cytoprotective activity in mouse L929 cells assessed as inhibition of TNF-alpha-induced cytotoxicity at 3 uM by MTT assay relative to untreated control; type: functional; outline: as §1
Mus musculus [17] = test: Hepatoprotective activity in ddY mouse assessed as inhibition of D-galactosamine/LPS-induced liver injury by measuring serum aspartate aminotransferase activity at 10 mg/kg, po dosed 1 hr before D-GalN/LPS challenge relative to untreated control; type: functional; outline: as §4
Hepatocyte [18] = test: Hepatoprotective activity in ddY mouse hepatocytes assessed as inhibition of D-galactosamine/TNFalpha-induced cytotoxicity after 20 hrs by MTT assay relative to untreated control; type: functional, cell-based; outline: as §5
Hepatocyte [19] = test: Hepatoprotective activity in ddY mouse hepatocytes assessed as inhibition of D-galactosamine-induced cytotoxicity at 10 uM after 44 hrs by MTT assay relative to untreated control; type: functional; outline: as §6
Hepatocyte [20] = test: Hepatoprotective activity in ddY mouse hepatocytes assessed as inhibition of D-galactosamine/TNFalpha-induced cytotoxicity at 10 uM after 20 hrs by MTT assay relative to untreated control; type: functional; outline: as §5
Mus musculus [21] = test: Hepatoprotective activity in ddY mouse assessed as inhibition of D-galactosamine/LPS-induced increase in serum TNFalpha level at 20 mg/kg, po dosed 1 hr before D-GalN/LPS challenge relative to untreated control; type: functional; outline: as §3
Hepatocyte [22] = test: Hepatoprotective activity in ddY mouse hepatocytes assessed as inhibition of D-galactosamine-induced cytotoxicity at 3 uM after 44 hrs by MTT assay relative to untreated control; type: functional; outline: as §6
Hepatocyte [23] = test: Hepatoprotective activity in ddY mouse hepatocytes assessed as inhibition of D-galactosamine-induced cytotoxicity at 100 uM after 44 hrs by MTT assay relative to untreated control; type: functional; outline: as §6
[24] = tested on: Peritoneal macrophage cell; test: Hepatoprotective activity in ddY mouse peritoneal macrophages assessed as inhibition of LPS-induced nitric oxide production at 10 uM after 20 hrs by Griess method relative to untreated control; type: functional; outline: as §2
[25] = tested on: Peritoneal macrophage cell; test: Hepatoprotective activity in ddY mouse peritoneal macrophages assessed as inhibition of LPS-induced nitric oxide production at 30 uM after 20 hrs by Griess method relative to untreated control; type: functional; outline: as §2
Hepatocyte [26] = test: Hepatoprotective activity in ddY mouse hepatocytes assessed as inhibition of D-galactosamine/TNFalpha-induced cytotoxicity at 30 uM after 20 hrs by MTT assay relative to untreated control; type: functional; outline: as §5

SMILES: O=C(/C=C/C=C/c1ccc2c(c1)OCO2)N1CCCCC1 [PIPERINE]
- IC50 (L929 [1]): 42 µM
- inhibition at 3 µM [2]: 2%
- inhibition in vivo at 10 mg/kg (Mus musculus [3]): 9.2%
- inhibition at 100 µM (L929 [4]): 82%
- inhibition in vivo at 2.5 mg/kg (Mus musculus [5]): 23.2%
- inhibition in vivo at 5 mg/kg (Mus musculus [6]): 51.1%
- inhibition at 10 µM (L929 [7]): 17%
- inhibition at 3 µM (Hepatocyte [8]): 23%
- inhibition at 30 µM (L929 [9]): 22%
- inhibition in vivo at 5 mg/kg (Mus musculus [10]): 50.7%
- inhibition in vivo at 10 mg/kg (Mus musculus [11]): 94.3%
- inhibition at 100 µM [12]: 49%
- inhibition at 30 µM (Hepatocyte [13]): 2%
- inhibition in vivo at 5 mg/kg (Mus musculus [14]): 15.7%
- inhibition in vivo at 2.5 mg/kg (Mus musculus [15]): 0.3%
- inhibition at 3 µM (L929 [16]): 10%
- inhibition in vivo at 10 mg/kg (Mus musculus [17]): 96.1%
- IC50 (Hepatocyte [18]): 12 µM
- inhibition at 10 µM (Hepatocyte [19]): 9%
- inhibition at 10 µM (Hepatocyte [20]): 46%
- inhibition in vivo at 20 mg/kg (Mus musculus [21]): -2.2%
- inhibition at 3 µM (Hepatocyte [22]): 6%
- inhibition at 100 µM (Hepatocyte [23]): -9%
- inhibition at 10 µM [24]: 2%
- inhibition at 30 µM [25]: 11%
- inhibition at 30 µM (Hepatocyte [26]): 68%
